Activity calls are given as the source filed them. No cut-off for these calls is given here.
What was measured:
BEND3 [1] = test: Inhibition of GLUT in mouse BEND3 cells assessed as decrease in cell migration at 20 micromol/L; type: cell-based; conditions: dose 20.0 µmol/L
BEND3 [2] = test: Inhibition of GLUT in mouse BEND3 cells assessed as decrease in cell proliferation at 20 micromol/L; type: cell-based; conditions: dose 20.0 µmol/L
BEND3 [3] = test: Inhibition of GLUT in mouse BEND3 cells assessed as decrease of [14C]-3-O-methylglucose transport at 20 micromol/L after 2 hrs by glucose transport assay; type: cell-based; conditions: dose 20.0 µmol/L
Summary of the method: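 bEND3 cells were treated with inhibitor or DMSO vehicle for 24 hrs, then held in serum-free DMEM for 2 hrs at 37°C with inhibitor or vehicle and washed. Uptake ran 30 min in DPBS with 20 mM 3-O-methylglucose plus 1 µCi/ml 14C-3MG, still with inhibitor. It was stopped with ice-cold 50 mM glucose in PBS, cells lysed in 0.1 N NaOH, and counted by LSC; triplicate.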

[4] = molecular target: T1, Solute carrier family 2, facilitated glucose transporter member 1 (Mus musculus) (UniProt P17809); test: Inhibition of GLUT1 in mouse BEND3 cells assessed as increase in AMP/ATP ratio at 20 nmol/L; type: cell-based
T1 sequence (whole entry): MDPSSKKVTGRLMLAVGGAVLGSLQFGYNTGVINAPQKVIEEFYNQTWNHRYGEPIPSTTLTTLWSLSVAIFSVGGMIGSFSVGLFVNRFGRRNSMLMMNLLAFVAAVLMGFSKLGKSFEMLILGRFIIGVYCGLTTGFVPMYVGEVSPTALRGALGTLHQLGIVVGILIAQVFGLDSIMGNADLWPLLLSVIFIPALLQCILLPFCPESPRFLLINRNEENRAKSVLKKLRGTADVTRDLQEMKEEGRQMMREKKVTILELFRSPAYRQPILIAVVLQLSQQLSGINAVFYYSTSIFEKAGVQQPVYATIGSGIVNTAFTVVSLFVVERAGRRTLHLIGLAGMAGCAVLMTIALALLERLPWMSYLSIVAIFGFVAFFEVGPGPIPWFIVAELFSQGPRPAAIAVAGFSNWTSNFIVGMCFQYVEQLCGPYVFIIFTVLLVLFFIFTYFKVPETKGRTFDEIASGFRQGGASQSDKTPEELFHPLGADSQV

[5] = molecular target: T1, Solute carrier family 2, facilitated glucose transporter member 1 (Mus musculus); test: Inhibition of GLUT1 in mouse BEND3 cells assessed as decrease in glycolysis at 20 nmol/L relative to cytochalasin B; type: cell-based; conditions: time 2.0 hrs
Summary of the method: (§1)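 Glycolytic flux read as 3H2O release: cells kept 2 hrs in culture medium containing D-[5-3H]-glucose at 0.4 µCi/ml final. Supernatant sealed in glass vials, 3H2O captured over 48 h at 37°C on water-soaked paper in hanging wells, then counted by scintillation. Inhibitor exposure 24 hrs from the day after seeding.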

[6] = molecular target: T1, Solute carrier family 2, facilitated glucose transporter member 1 (Mus musculus); test: Inhibition of GLUT1 in mouse BEND3 cells assessed as reduced phosphorylation of RPS6 at 20 nmol/L by Western blot analysis; type: cell-based
[7] = molecular target: T1, Solute carrier family 2, facilitated glucose transporter member 1 (Mus musculus); test: Inhibition of GLUT1 in mouse BEND3 cells assessed as increase in p53/p21 ratio at 20 nmol/L by Western blot analysis; type: cell-based
Summary of the method: (§2)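 bEND3 lysed in Laemmli buffer, denatured 5 min at 95°C, and 15 µg protein run on 4-20% gels and transferred to PVDF. Probed overnight in 5% milk/TBST with antibodies to phospho-AMPKα (Thr172), AMPKα, p53 and p21, with β-actin.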

[8] = molecular target: T1, Solute carrier family 2, facilitated glucose transporter member 1 (Mus musculus); test: Inhibition of GLUT1 in mouse BEND3 cells assessed as reduced phosphorylation of S6K1 at 20 nmol/L by Western blot analysis; type: cell-based
[9] = molecular target: T1, Solute carrier family 2, facilitated glucose transporter member 1 (Mus musculus); test: Inhibition of GLUT1 in mouse BEND3 cells assessed as reduction in glycolytic metabolite at 20 nmol/L; type: cell-based
[10] = molecular target: T1, Solute carrier family 2, facilitated glucose transporter member 1 (Mus musculus); test: Inhibition of GLUT1 in mouse BEND3 cells assessed as complete inhibition of [14C]-3-O-methylglucose transport at 20 nmol/L after 2 hrs by glucose transport assay; type: cell-based
Summary of the method: (§3)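 Cells pre-held 2 hrs at 37°C in serum-free DMEM with inhibitor or DMSO vehicle, DPBS-washed, then given 20 mM 3-O-methylglucose carrying 1 µCi/ml [14C]-3MG in DPBS plus inhibitor for 30 min uptake. Stopped and washed with ice-cold 50 mM glucose in PBS, lysed in 0.1 N NaOH, counted by liquid scintillation. Triplicate measurements.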

[11] = molecular target: T2, Solute carrier family 2, facilitated glucose transporter member 1 (Homo sapiens) (UniProt P11166); test: Inhibition of GLUT1 in HUVEC assessed as decrease in glycolysis; type: cell-based; summary of the method: as §1
T2 sequence (whole entry): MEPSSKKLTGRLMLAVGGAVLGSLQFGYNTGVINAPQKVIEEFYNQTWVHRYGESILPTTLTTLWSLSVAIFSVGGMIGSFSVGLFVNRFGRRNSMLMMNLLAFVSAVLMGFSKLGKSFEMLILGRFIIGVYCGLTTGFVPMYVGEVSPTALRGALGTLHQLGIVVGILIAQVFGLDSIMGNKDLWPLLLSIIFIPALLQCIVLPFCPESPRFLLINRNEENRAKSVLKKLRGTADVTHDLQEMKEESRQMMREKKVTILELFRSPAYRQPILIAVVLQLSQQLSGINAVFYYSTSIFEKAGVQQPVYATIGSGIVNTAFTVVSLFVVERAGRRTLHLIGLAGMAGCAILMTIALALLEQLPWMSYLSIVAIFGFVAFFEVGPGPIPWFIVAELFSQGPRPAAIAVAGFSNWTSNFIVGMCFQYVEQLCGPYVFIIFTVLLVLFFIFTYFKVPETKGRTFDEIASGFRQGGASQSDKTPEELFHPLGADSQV

[12] = molecular target: T1, Solute carrier family 2, facilitated glucose transporter member 1 (Mus musculus); test: Inhibition of GLUT1 in mouse BEND3 cells assessed as activation of AMPK at 20 nmol/L by Western blot analysis; type: cell-based; summary of the method: as §2
[13] = molecular target: T1, Solute carrier family 2, facilitated glucose transporter member 1 (Mus musculus); test: Inhibition of GLUT1 in mouse BEND3 cells assessed as decrease in cell proliferation at 20 nmol/L; type: cell-based
Summary of the method: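 Proliferation measured after 24 hrs of inhibitor as [6-3H]-thymidine incorporation: 2 hrs with 1 µCi/ml final in culture medium, ethanol fixation 15 min at 4°C, 10% TCA precipitation, 0.1 N NaOH lysis, and scintillation counting.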

[14] = molecular target: T2, Solute carrier family 2, facilitated glucose transporter member 1 (Homo sapiens); test: Inhibition of GLUT1 in human brain microvascular endothelial cells assessed as decrease in glycolysis at 20 nmol/L; conditions: Endothelial cell; summary of the method: as §1
[15] = molecular target: T1, Solute carrier family 2, facilitated glucose transporter member 1 (Mus musculus); test: Inhibition of GLUT1 in mouse primary endothelial cells assessed as decrease in glucose transport; type: cell-based; conditions: Endothelial cell
[16] = molecular target: T2, Solute carrier family 2, facilitated glucose transporter member 1 (Homo sapiens); test: Inhibition of GLUT1 in HUVEC assessed as decrease in sprouting angiogenesis at 40 nmol/L; type: cell-based
Summary of the method: (§4)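 Spheroids of 1000 ECs per 25 µl hanging drop formed overnight in 20% methylcellulose/EGM2, then embedded in 5 mg/ml fibrinogen gel in EGM2 with or without inhibitor and/or 1 µg/ml mitomycin C. Same medium overlaid on gel. Fixed with 4% PFA after 24 hrs and photographed.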

[17] = molecular target: T1, Solute carrier family 2, facilitated glucose transporter member 1 (Mus musculus); test: Inhibition of GLUT1 in mouse BEND3 cells assessed as slight decrease in cell migration at 20 nmol/L by scratch wound assay; type: cell-based
Summary of the method: (§5)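 Confluent monolayers, pre-treated 24 hrs with inhibitor or 1 µg/ml mitomycin C where indicated, scratched with a pipette tip and imaged (T0). Then incubated in EGM2 and fixed with 4% PFA when control closure was near complete. Gap areas measured; closure % = (1 − Tx gap/T0 gap) × 100.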

[18] = molecular target: T1, Solute carrier family 2, facilitated glucose transporter member 1 (Mus musculus); test: Inhibition of GLUT1 in mouse BEND3 cells assessed as reduced phosphorylation of mTORC1 at 20 nmol/L by Western blot analysis; type: cell-based
[19] = molecular target: T2, Solute carrier family 2, facilitated glucose transporter member 1 (Homo sapiens); test: Inhibition of GLUT1 in human retinal microvascular endothelial cells assessed as decrease in glycolysis at 20 nmol/L; type: cell-based; conditions: Endothelial cell, time 2.0 hrs; summary of the method: as §1
[20] = molecular target: T2, Solute carrier family 2, facilitated glucose transporter member 1 (Homo sapiens); test: Inhibition of GLUT1 in HUVEC assessed as sprouting angiogenesis at 40 nmol/L in presence of mitomycin C; type: cell-based; summary of the method: as §4
[21] = molecular target: T1, Solute carrier family 2, facilitated glucose transporter member 1 (Mus musculus); test: Inhibition of GLUT1 in mouse primary endothelial cells assessed as decrease in glycolysis; type: cell-based; conditions: Endothelial cell; summary of the method: as §1
[22] = molecular target: T2, Solute carrier family 2, facilitated glucose transporter member 1 (Homo sapiens); test: Inhibition of GLUT1 in human brain microvascular endothelial cells assessed as decrease in sprouting angiogenesis; conditions: Endothelial cell, dose 20.0 nmol/L; summary of the method: as §4
[23] = molecular target: T2, Solute carrier family 2, facilitated glucose transporter member 1 (Homo sapiens); test: Inhibition of GLUT1 in human retinal microvascular endothelial cells assessed as decrease in sprouting angiogenesis; type: cell-based; conditions: Endothelial cell; summary of the method: as §4
[24] = molecular target: T2, Solute carrier family 2, facilitated glucose transporter member 1 (Homo sapiens); test: Inhibition of GLUT1 in HUVEC assessed as decrease in glucose transport; type: cell-based; summary of the method: as §3
[25] = molecular target: T1, Solute carrier family 2, facilitated glucose transporter member 1 (Mus musculus); test: Inhibition of GLUT1 in mouse BEND3 cells assessed as decrease in [14C]-3-O-methylglucose transport after 2 hrs by glucose transport assay; type: cell-based; summary of the method: as §3
[26] = molecular target: T1, Solute carrier family 2, facilitated glucose transporter member 1 (Mus musculus); test: Inhibition of GLUT1 in mouse BEND3 cells assessed as cell migration at 20 nmol/L by scratch wound assay in presence of mitomycin C; type: cell-based; summary of the method: as §5

C=C1[C@@H](C)[C@H]2[C@H](Cc3ccccc3)NC(=O)[C@]23OC(=O)/C=C/[C@H](O)CCC[C@@H](C)C/C=C/[C@H]3[C@@H]1O
inhibition (BEND3 [1]): Active
inhibition (BEND3 [2]): Active
inhibition (BEND3 [3]): Active

Cc1c(NC(=O)c2cc(C(N)=O)nc3cc(F)ccc23)c(C(F)(F)F)nn1Cc1ccc(C#N)cc1
inhibition [4]: Active
inhibition [5]: Active
inhibition [6]: Active
inhibition [7]: Active
inhibition [8]: Active
inhibition [9]: Active
inhibition [10]: Active
inhibition [11]: Active
inhibition [12]: Active
inhibition [13]: 40%
inhibition [14]: Active
inhibition [15]: Active
inhibition [16]: Active
inhibition [17]: Active
inhibition [18]: Active
inhibition [19]: Active
inhibition [20]: inactive
inhibition [21]: Active
inhibition [22]: Active
inhibition [23]: Active
inhibition [24]: Active
inhibition [25]: Active
inhibition [26]: inactive
